# Columns and labels:
# Format in all cases: functional
# [1] = system: ESM; assay: Concentration required to inhibit HSV-1 (KOS) induced cytopathogenicity in ESM cells by 50%; details: Homo sapiens; read-out: MIC
# Procedure, shortened: (§1)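 Embryonic skin-muscle (ESM) cell cultures were infected with 100 CCID50 of virus (1 CCID50 being the infective dose for 50% of cultures).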
# [2] = system: ESM; assay: Concentration required to inhibit TK-HSV-1 (B2006) induced cytopathogenicity in ESM cells by 50%; details: Homo sapiens; procedure, shortened: as §1
# [3] = system: HEL; assay: Concentration required to inhibit CMV (Davis) induced cytopathogenicity in HEL cells by 50%; details: Homo sapiens
# [4] = system: HEL; assay: Concentration required to inhibit VZV (YS) induced cytopathogenicity in HEL cells by 50%; details: Homo sapiens; read-out: MIC
# [5] = system: ESM; assay: Concentration required to cause 50% reduction in cellular DNA synthesis in ESM cells; details: Homo sapiens; read-out: MIC
# Procedure, shortened: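 In ESM cells, cellular DNA synthesis was monitored by incorporation of [methyl-3H]dThd. The value is the concentration causing a 50% reduction in incorporation.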
# [6] = system: HEL; assay: Concentration required to inhibit VZV (oka) induced cytopathogenicity in HEL cells by 50%; details: Homo sapiens; read-out: MIC
# [7] = system: ESM; assay: Concentration required to inhibit TK-HSV-1 ([…]) induced cytopathogenicity in ESM cells by 50%; details: Homo sapiens; procedure, shortened: as §1
# [8] = system: ESM; assay: Concentration required to inhibit HSV-2(lyons) induced cytopathogenicity in ESM cells by 50%; details: Homo sapiens; read-out: MIC; procedure, shortened: as §1
# [9] = system: HEL; assay: Concentration required to inhibit TK-VZV (07-1) induced cytopathogenicity in HEL cells by 50%; details: Homo sapiens; read-out: MIC
# [10] = system: HEL; assay: Concentration required to cause 50% reduction in HEL cell growth.; details: Homo sapiens; read-out: MIC
# [11] = system: ESM; assay: Concentration required to cause a microscopically detectable alteration of normal cell morphology in ESM cells; details: Homo sapiens
# Procedure, shortened: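 ESM cells were examined under the microscope. The value is the minimum concentration causing a microscopically detectable change in normal cell morphology.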
# [12] = system: ESM; assay: Concentration required to inhibit HSV-2(G) induced cytopathogenicity in ESM cells by 50%; details: Homo sapiens; read-out: MIC; procedure, shortened: as §1
# [13] = system: ESM; assay: Concentration required to inhibit HSV-1 (F) induced cytopathogenicity in ESM cells by 50%; details: Homo sapiens; read-out: MIC; procedure, shortened: as §1
# [14] = system: ESM; assay: Concentration required to inhibit HSV-2(196) induced cytopathogenicity in ESM cells by 50%; details: Homo sapiens; read-out: MIC; procedure, shortened: as §1
# [15] = system: ESM; assay: Concentration required to inhibit HSV-1 (McIntyre) induced cytopathogenicity in ESM cells by 50%; details: Homo sapiens; read-out: MIC; procedure, shortened: as §1
# [16] = system: HEL; assay: Concentration required to inhibit CMV (AD-169) induced cytopathogenicity in HEL cells by 50%; details: Homo sapiens; read-out: MIC
# [17] = system: HEL; assay: Concentration required to inhibit TK-VZV (YSR) induced cytopathogenicity in HEL cells by 50%; details: Homo sapiens
# [18] = system: ESM; assay: Concentration required to inhibit VV induced cytopathogenicity in ESM cells by 50%.; details: Homo sapiens; procedure, shortened: as §1
# [19] = system: ESM; assay: Concentration required to inhibit VV induced cytopathogenicity in ESM cells by 50%; details: Homo sapiens; procedure, shortened: as §1
# [20] = system: HEL; assay: Concentration required to cause 50% reduction in HEL cell growth; details: Homo sapiens
smiles,measurement,setting,value
Cc1cn2c(O)c3ncn(COCCO)c3nc2n1,50% inhibitory concentration against virus-induced cytopathogenicity (EC50),[1],0.7 µg/mL
same,MIC,[2],> 400 µg/mL
same,MIC,[3],> 400 µg/mL
same,EC50,[4],25 µg/mL
same,IC50 (DNA synthesis inhibition),[5],> 200 µg/mL
same,EC50,[6],20 µg/mL
same,MIC,[7],> 400 µg/mL
same,EC50 (50% inhibition of virus cytopathogenicity),[8],0.4 µg/mL
same,EC50,[9],400 µg/mL
same,50% cell growth inhibitory concentration (CC50),[10],> 200 µg/mL
same,MIC,[11],> 400 µg/mL
same,EC50,[12],2 µg/mL
same,EC50,[13],0.7 µg/mL
same,EC50,[14],0.7 µg/mL
same,EC50 for inhibiting virus-induced cytopathogenicity,[15],1 µg/mL
same,EC50,[16],200 µg/mL
same,MIC,[17],> 400 µg/mL
same,MIC,[18],> 400 µg/mL
OCC(CO)OCn1cnc2c(O)n3ccnc3nc21,50% inhibitory concentration against virus-induced cytopathogenicity (EC50),[1],0.7 µg/mL
same,MIC,[2],> 400 µg/mL
same,MIC,[3],200 µg/mL
same,EC50,[4],> 400 µg/mL
same,IC50 (DNA synthesis inhibition),[5],> 200 µg/mL
same,EC50,[6],400 µg/mL
same,MIC,[7],150 µg/mL
same,EC50 (50% inhibition of virus cytopathogenicity),[8],0.7 µg/mL
same,EC50,[9],400 µg/mL
same,50% cell growth inhibitory concentration (CC50),[10],> 200 µg/mL
same,MIC,[11],> 400 µg/mL
same,EC50,[12],2 µg/mL
same,EC50,[13],0.7 µg/mL
same,EC50,[14],2 µg/mL
same,EC50 for inhibiting virus-induced cytopathogenicity,[15],0.7 µg/mL
same,EC50,[16],150 µg/mL
same,MIC,[17],300 µg/mL
same,MIC,[18],> 400 µg/mL
OCCOCn1cnc2c(O)n3ccnc3nc21,50% inhibitory concentration against virus-induced cytopathogenicity (EC50),[1],20 µg/mL
same,MIC,[2],> 400 µg/mL
same,MIC,[3],> 400 µg/mL
same,EC50,[4],> 400 µg/mL
same,IC50 (DNA synthesis inhibition),[5],> 200 µg/mL
same,EC50,[6],> 400 µg/mL
same,MIC,[7],> 400 µg/mL
same,EC50 (50% inhibition of virus cytopathogenicity),[8],10 µg/mL
same,EC50,[9],> 400 µg/mL
same,50% cell growth inhibitory concentration (CC50),[10],> 200 µg/mL
same,MIC,[11],> 400 µg/mL
same,EC50,[12],20 µg/mL
same,EC50,[13],4 µg/mL
same,EC50,[14],70 µg/mL
same,EC50 for inhibiting virus-induced cytopathogenicity,[15],20 µg/mL
same,EC50,[16],> 400 µg/mL
same,MIC,[17],> 400 µg/mL
same,MIC,[18],> 400 µg/mL
CCOC(Cn1c(N)nc2c(ncn2COC(CO)CO)c1=O)OCC,50% inhibitory concentration against virus-induced cytopathogenicity (EC50),[1],70 µg/mL
same,MIC,[2],> 400 µg/mL
same,MIC,[3],> 400 µg/mL
same,EC50,[4],> 400 µg/mL
same,IC50 (DNA synthesis inhibition),[5],> 100 µg/mL
same,EC50,[6],> 400 µg/mL
same,MIC,[7],> 400 µg/mL
same,EC50 (50% inhibition of virus cytopathogenicity),[8],20 µg/mL
same,EC50,[9],> 400 µg/mL
same,50% cell growth inhibitory concentration (CC50),[10],> 200 µg/mL
same,MIC,[11],> 400 µg/mL
same,EC50,[12],70 µg/mL
same,EC50,[13],20 µg/mL
same,EC50,[14],70 µg/mL
same,EC50 for inhibiting virus-induced cytopathogenicity,[15],20 µg/mL
same,EC50,[16],> 400 µg/mL
same,MIC,[17],> 400 µg/mL
same,MIC,[18],> 400 µg/mL
OC[C@H]1OC(n2cnc3c(O)n4ccnc4nc32)[C@H](O)[C@@H]1O (some centres not stated),50% inhibitory concentration against virus-induced cytopathogenicity (EC50),[1],> 400 µg/mL
same,MIC,[2],> 400 µg/mL
same,MIC,[3],400 µg/mL
same,EC50,[4],> 400 µg/mL
same,IC50 (DNA synthesis inhibition),[5],150 µg/mL
same,EC50,[6],> 400 µg/mL
same,MIC,[19],> 400 µg/mL
same,MIC,[7],> 400 µg/mL
same,EC50 (50% inhibition of virus cytopathogenicity),[8],> 400 µg/mL
same,EC50,[9],> 400 µg/mL
same,MIC,[11],> 400 µg/mL
same,MIC,[20],> 200 µg/mL
same,EC50,[12],> 400 µg/mL
same,EC50,[13],> 400 µg/mL
same,EC50,[14],> 400 µg/mL
same,EC50 for inhibiting virus-induced cytopathogenicity,[15],> 400 µg/mL
same,EC50,[16],400 µg/mL
same,MIC,[17],> 400 µg/mL
CCOC(Cn1c(N)nc2c(ncn2C2O[C@H](CO)[C@@H](O)[C@H]2O)c1=O)OCC (some centres not stated),50% inhibitory concentration against virus-induced cytopathogenicity (EC50),[1],> 400 µg/mL
same,MIC,[2],> 400 µg/mL
same,MIC,[3],> 400 µg/mL
same,EC50,[4],> 200 µg/mL
same,IC50 (DNA synthesis inhibition),[5],> 200 µg/mL
same,EC50,[6],> 200 µg/mL
same,MIC,[7],> 400 µg/mL
same,EC50 (50% inhibition of virus cytopathogenicity),[8],100 µg/mL
same,EC50,[9],> 200 µg/mL
same,50% cell growth inhibitory concentration (CC50),[10],> 200 µg/mL
same,MIC,[11],> 400 µg/mL
same,EC50,[12],> 400 µg/mL
same,EC50,[13],100 µg/mL
same,EC50,[14],> 400 µg/mL
same,EC50 for inhibiting virus-induced cytopathogenicity,[15],100 µg/mL
same,EC50,[16],> 400 µg/mL
same,MIC,[17],> 200 µg/mL
same,MIC,[18],> 400 µg/mL
Cc1cn2c(O)c3ncn(C4O[C@H](CO)[C@@H](O)[C@H]4O)c3nc2n1 (some centres not stated),50% inhibitory concentration against virus-induced cytopathogenicity (EC50),[1],> 400 µg/mL
same,MIC,[2],> 400 µg/mL
same,MIC,[3],> 200 µg/mL
same,EC50,[4],> 200 µg/mL
same,IC50 (DNA synthesis inhibition),[5],150 µg/mL
same,EC50,[6],> 200 µg/mL
same,MIC,[19],> 400 µg/mL
same,MIC,[7],> 400 µg/mL
same,EC50 (50% inhibition of virus cytopathogenicity),[8],> 400 µg/mL
same,EC50,[9],> 200 µg/mL
same,MIC,[11],> 400 µg/mL
same,MIC,[20],> 200 µg/mL
same,EC50,[12],> 400 µg/mL
same,EC50,[13],> 400 µg/mL
same,EC50,[14],> 400 µg/mL
same,EC50 for inhibiting virus-induced cytopathogenicity,[15],> 400 µg/mL
same,EC50,[16],> 200 µg/mL
same,MIC,[17],> 200 µg/mL
CCOC(Cn1c(N)nc2c(ncn2COCCO)c1=O)OCC,50% inhibitory concentration against virus-induced cytopathogenicity (EC50),[1],> 400 µg/mL
same,MIC,[2],> 400 µg/mL
same,MIC,[3],> 400 µg/mL
same,EC50,[4],> 400 µg/mL
same,IC50 (DNA synthesis inhibition),[5],> 200 µg/mL
same,EC50,[6],> 400 µg/mL
same,MIC,[7],> 400 µg/mL
same,EC50 (50% inhibition of virus cytopathogenicity),[8],20 µg/mL
same,EC50,[9],> 400 µg/mL
same,50% cell growth inhibitory concentration (CC50),[10],> 200 µg/mL
same,MIC,[11],> 400 µg/mL
same,EC50,[12],> 400 µg/mL
same,EC50,[13],70 µg/mL
same,EC50,[14],20 µg/mL
same,EC50 for inhibiting virus-induced cytopathogenicity,[15],> 400 µg/mL
same,EC50,[16],> 400 µg/mL
same,MIC,[17],> 400 µg/mL
same,MIC,[18],> 400 µg/mL
Cc1cn2c(O)c3ncn(COC(CO)CO)c3nc2n1,50% inhibitory concentration against virus-induced cytopathogenicity (EC50),[1],0.07 µg/mL
same,MIC,[2],200 µg/mL
same,MIC,[3],5 µg/mL
same,EC50,[4],10 µg/mL
same,IC50 (DNA synthesis inhibition),[5],> 200 µg/mL
same,EC50,[6],4 µg/mL
same,MIC,[7],20 µg/mL
same,EC50 (50% inhibition of virus cytopathogenicity),[8],0.07 µg/mL
same,EC50,[9],15 µg/mL
same,50% cell growth inhibitory concentration (CC50),[10],> 200 µg/mL
same,MIC,[11],> 400 µg/mL
same,EC50,[12],0.07 µg/mL
same,EC50,[13],0.07 µg/mL
same,EC50,[14],0.07 µg/mL
same,EC50 for inhibiting virus-induced cytopathogenicity,[15],0.07 µg/mL
same,EC50,[16],4 µg/mL
same,MIC,[17],50 µg/mL
same,MIC,[18],> 400 µg/mL
Nc1nc2c(ncn2COCCO)c(=O)[nH]1 [ACYCLOVIR],MIC,[2],100 µg/mL
same,MIC,[3],15 µg/mL
same,MIC,[7],40 µg/mL
same,MIC,[11],400 µg/mL
same,MIC,[18],> 200 µg/mL
Nc1nc2c(ncn2COC(CO)CO)c(=O)[nH]1 [GANCICLOVIR],MIC,[2],7 µg/mL
same,MIC,[3],1 µg/mL
same,MIC,[7],1 µg/mL
same,MIC,[11],> 400 µg/mL
same,MIC,[18],20 µg/mL

# — ChEMBL document CHEMBL1125932 (1991)
